In brackets after ≈: the same amount, converted by molar mass. Square brackets hold non-standard residues; d marks the D form. Peptide text beside a SMILES is read from it. * marks the point of attachment. Orn = NCCC[C@H](N)C(=O)O; NHCH2CH2OH = OCCN*; For = O=C*
Legend:
[1] = test system: Escherichia coli; test: Antibacterial activity against Escherichia coli DSM 498 in presence of silver nitrate; type: functional
Method in brief: (§1)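 Two-dimensional (checkerboard) microdilution: AgNO3 or carbon-matrix-stabilized silver nanoparticles (mean diameter 25 nm) crossed with a membrane-active antimicrobial peptide, in salt-free Luria/Miller bouillon. Nanoparticles dissolved in 8 mM Tris/HCl pH 7.6 with 150 mM NaCl. MICs taken alone and in combination; FIC index = MIC(A with B)/MIC(A alone) + MIC(B with A)/MIC(B alone). <0.5 synergy, 0.5–2.0 additive, >2.0 antagonism.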

[2] = test system: Acinetobacter calcoaceticus; test: Antibacterial activity against Acinetobacter calcoaceticus DSM 586 in presence of silver nitrate; type: functional; method in brief: as §1
[3] = test system: Enterobacter helveticus; test: Antibacterial activity against Enterobacter helveticus DSM 18396 in presence of silver nitrate; type: functional; method in brief: as §1
[4] = test system: Aeromonas bestiarum; test: Antibacterial activity against Aeromonas bestiarum DSM 13956 in presence of silver nitrate; type: functional; method in brief: as §1
[5] = test system: Proteus myxofaciens; test: Antibacterial activity against Proteus myxofaciens DSM 4482 in presence of silver nitrate; type: functional; method in brief: as §1
[6] = test system: Pseudomonas fluorescens; test: Antibacterial activity against Pseudomonas fluorescens DSM 50090 in presence of silver nitrate; type: functional; method in brief: as §1
[7] = test system: Bacillus subtilis; test: Antibacterial activity against Bacillus subtilis DSM 347 in presence of silver nitrate; type: functional; method in brief: as §1
[8] = test system: Kocuria rhizophila; test: Antibacterial activity against Kocuria rhizophila DSM 348 in presence of silver nitrate; type: functional; method in brief: as §1
[9] = test system: Micrococcus luteus; test: Antibacterial activity against Micrococcus luteus DSM 1790 in presence of silver nitrate; type: functional; method in brief: as §1
[10] = test system: Escherichia coli; test: Antibacterial activity against Escherichia coli DSM 498 in presence of silver nanoparticles; type: functional; method in brief: as §1
[11] = test system: Enterobacter helveticus; test: Antibacterial activity against Enterobacter helveticus DSM 18396 in presence of silver nanoparticles; type: functional; method in brief: as §1
[12] = test system: Aeromonas bestiarum; test: Antibacterial activity against Aeromonas bestiarum DSM 13956 in presence of silver nanoparticles; type: functional; method in brief: as §1
[13] = test system: Proteus myxofaciens; test: Antibacterial activity against Proteus myxofaciens DSM 4482 in presence of silver nanoparticles; type: functional; method in brief: as §1
[14] = test system: Pseudomonas fluorescens; test: Antibacterial activity against Pseudomonas fluorescens DSM 50090 in presence of silver nanoparticles; type: functional; method in brief: as §1
[15] = test system: Bacillus subtilis; test: Antibacterial activity against Bacillus subtilis DSM 347 in presence of silver nanoparticles; type: functional; method in brief: as §1
[16] = test system: Kocuria rhizophila; test: Antibacterial activity against Kocuria rhizophila DSM 348 in presence of silver nanoparticles; type: functional; method in brief: as §1
[17] = test system: Micrococcus luteus; test: Antibacterial activity against Micrococcus luteus DSM 1790 in presence of silver nanoparticles; type: functional; method in brief: as §1
[18] = test system: Escherichia coli; details: DSM 498
[19] = test system: Acinetobacter calcoaceticus; details: DSM 586
[20] = test system: Enterobacter helveticus; details: Franconibacter helveticus; DSM 18396
[21] = test system: Aeromonas bestiarum; details: DSM 13956
[22] = test system: Proteus myxofaciens; details: DSM 4482
[23] = test system: Pseudomonas fluorescens; details: DSM 50090
[24] = test system: Bacillus subtilis; details: DSM 347
[25] = test system: Kocuria rhizophila; details: DSM 348
[26] = test system: Micrococcus luteus; details: DSM 1790
[27] = test system: Escherichia coli; test: microbe, parasite or virus in culture; type: functional; details: DSM 498
[28] = test system: Acinetobacter calcoaceticus; test: microbe, parasite or virus in culture; type: functional; details: DSM 586
[29] = test system: Enterobacter helveticus; test: microbe, parasite or virus in culture; type: functional; details: Franconibacter helveticus, DSM 18396
[30] = test system: Aeromonas bestiarum; test: microbe, parasite or virus in culture; type: functional; details: DSM 13956
[31] = test system: Proteus myxofaciens; test: microbe, parasite or virus in culture; type: functional; details: DSM 4482
[32] = test system: Pseudomonas fluorescens; test: microbe, parasite or virus in culture; type: functional; details: DSM 50090
[33] = test system: Bacillus subtilis; test: microbe, parasite or virus in culture; type: functional; details: DSM 347
[34] = test system: Kocuria rhizophila; test: microbe, parasite or virus in culture; type: functional; details: DSM 348
[35] = test system: Micrococcus luteus; test: microbe, parasite or virus in culture; type: functional; details: DSM 1790
[36] = Toxicity in human erythrocytes assessed as hemolysis by serial dilution method

| Molecule | MIC [27] | MIC [28] | MIC [29] | MIC [30] | MIC [31] | MIC [32] | MIC [33] | MIC [34] | MIC [35] | fractional inhibitory concentration index (FICI) [1] | fractional inhibitory concentration index (FICI) [2] | fractional inhibitory concentration index (FICI) [6] | fractional inhibitory concentration index (FICI) [7] | fractional inhibitory concentration index (FICI) [8] | fractional inhibitory concentration index (FICI) [9] | fractional inhibitory concentration index (FICI) [10] | fractional inhibitory concentration index (FICI) [15] | fractional inhibitory concentration index (FICI) [16] | fractional inhibitory concentration index (FICI) [17] | HC50 ([36]; human erythrocytes) | also measured |
| --- | --- | --- | --- | --- | --- | --- | --- | --- | --- | --- | --- | --- | --- | --- | --- | --- | --- | --- | --- | --- | --- |
| POLYMYXIN B [listing 1 of 2 here] |  |  |  |  |  |  |  |  |  | 0.38 | 0.83 | 0.56 | 0.59 | 0.83 | 0.58 | 0.38 | 0.96 | 0.61 | 0.96 |  | fractional inhibitory concentration index (FICI) ([3]; Franconibacter helveticus): 0.29; fractional inhibitory concentration index (FICI) [4]: 0.5; fractional inhibitory concentration index (FICI) [5]: 0.23; fractional inhibitory concentration index (FICI) ([11]; Franconibacter helveticus): 0.38; fractional inhibitory concentration index (FICI) [12]: 0.39; fractional inhibitory concentration index (FICI) [13]: 0.23; fractional inhibitory concentration index (FICI) [14]: 0.27; MIC [18]: 1 mg/L; MIC [19]: 1 mg/L; MIC [20]: 1 mg/L; MIC [21]: 16 mg/L; MIC [22]: 16 mg/L; MIC [23]: 128 mg/L; MIC [24]: 8 mg/L; MIC [25]: 16 mg/L; MIC [26]: 4 mg/L |
| CC(C)C[C@@H](NC(=O)[C@H](C)NC(=O)CNC(=O)[C@@H](NC=O)C(C)C)C(=O)N[C@@H](C)C(=O)N[C@@H](C(=O)N[C@H](C(=O)N[C@@H](C(=O)N[C@@H](Cc1c[nH]c2ccccc12)C(=O)N[C@H](CC(C)C)C(=O)N[C@@H](Cc1c[nH]c2ccccc12)C(=O)N[C@H](CC(C)C)C(=O)N[C@@H](Cc1c[nH]c2ccccc12)C(=O)N[C@H](CC(C)C)C(=O)N[C@@H](Cc1c[nH]c2ccccc12)C(=O)NCCO)C(C)C)C(C)C)C(C)C [GRAMICIDIN A] (For-VGA[dL]A[dV]V[dV]W[dL]W[dL]W[dL]W-NHCH2CH2OH) | > 128 mg/L | > 128 mg/L | > 128 mg/L | > 128 mg/L | > 128 mg/L | > 128 mg/L | 1 mg/L (≈ 0.531 µM) | 1 mg/L (≈ 0.531 µM) | 1 mg/L (≈ 0.531 µM) |  |  |  | 0.42 | 0.79 | 0.88 |  | 0.94 | 1.04 | 1.04 | 2.3 µg/mL |  |
| H-GIGKFLHSAKKFGKAFVGEIMNS-OH [MAGAININ 2] | 16 mg/L | 16 mg/L | 8 mg/L | > 256 mg/L | > 256 mg/L | > 256 mg/L | 16 mg/L | 16 mg/L | 16 mg/L | 1 | 0.79 |  | 0.69 | 0.67 | 1.02 | 0.86 | 0.67 | 0.96 | 1.04 | 202 µg/mL | fractional inhibitory concentration index (FICI) [3]: 0.71; fractional inhibitory concentration index (FICI) [11]: 0.59 |
| CC(C)C[C@@H]1NC(=O)[C@H](CCCN)NC(=O)[C@H](C(C)C)NC(=O)[C@@H]2CCCN2C(=O)[C@@H](Cc2ccccc2)NC(=O)[C@H](CC(C)C)NC(=O)[C@H](CCCN)NC(=O)[C@H](C(C)C)NC(=O)[C@@H]2CCCN2C(=O)[C@@H](Cc2ccccc2)NC1=O [GRAMICIDIN S] (cyclo(L[dF]PV[Orn]L[dF]PV[Orn])) | 8 mg/L (≈ 7.01 µM) | 16 mg/L (≈ 14 µM) | 4 mg/L (≈ 3.5 µM) | 32 mg/L (≈ 28 µM) | 16 mg/L (≈ 14 µM) | 16 mg/L (≈ 14 µM) | 2 mg/L (≈ 1.75 µM) | 4 mg/L (≈ 3.5 µM) | 2 mg/L (≈ 1.75 µM) | 0.83 | 0.77 | 0.67 | 0.73 | 0.92 | 0.92 | 0.56 | 0.77 | 0.83 | 1.25 | 10.1 µg/mL | fractional inhibitory concentration index (FICI) [3]: 0.32; fractional inhibitory concentration index (FICI) [4]: 0.53; fractional inhibitory concentration index (FICI) [5]: 0.63; fractional inhibitory concentration index (FICI) [11]: 0.44; fractional inhibitory concentration index (FICI) [12]: 0.63; fractional inhibitory concentration index (FICI) [13]: 0.38; fractional inhibitory concentration index (FICI) [14]: 0.48 |
| POLYMYXIN B [listing 2 of 2 here] |  |  |  |  |  |  |  |  |  |  |  |  |  |  |  |  |  |  |  |  | HC50 ([36]; erythrocyte): 210.7 µg/mL |
| CC(=O)NC(C)(C)C(=O)N1CCC[C@H]1C(=O)NC(C)(C)C(=O)N[C@@H](C)C(=O)NC(C)(C)C(=O)N[C@@H](C)C(=O)N[C@@H](CCC(N)=O)C(=O)NC(C)(C)C(=O)N[C@H](C(=O)NC(C)(C)C(=O)NCC(=O)N[C@@H](CC(C)C)C(=O)NC(C)(C)C(=O)N1CCC[C@H]1C(=O)N[C@H](C(=O)NC(C)(C)C(=O)NC(C)(C)C(=O)N[C@@H](CCC(=O)O)C(=O)N[C@@H](CCC(N)=O)C(=O)N[C@H](CO)Cc1ccccc1)C(C)C)C(C)C [ALAMETHICIN] | 256 mg/L (≈ 130 µM) | 256 mg/L (≈ 130 µM) | 256 mg/L (≈ 130 µM) | 256 mg/L (≈ 130 µM) | 256 mg/L (≈ 130 µM) | 128 mg/L (≈ 65.2 µM) | 8 mg/L (≈ 4.07 µM) | 8 mg/L (≈ 4.07 µM) | 8 mg/L (≈ 4.07 µM) | 0.5 |  | 1 | 1 | 1 |  | 0.5 | 0.88 | 1 |  | 17.9 µg/mL | fractional inhibitory concentration index (FICI) [14]: 1 |
| H-GMASKAGAIAGKIAKVALKAL-NH2 | 8 mg/L | 8 mg/L | 8 mg/L | > 256 mg/L | > 256 mg/L | > 256 mg/L | 8 mg/L | 8 mg/L | 4 mg/L | 0.67 | 1.08 |  | 0.92 | 1.08 | 0.71 | 1 | 0.71 | 1.01 | 1 | 165 µg/mL | fractional inhibitory concentration index (FICI) [3]: 0.71; fractional inhibitory concentration index (FICI) [11]: 0.57 |
